Reference: PubChem BioAssay
Inconclusive results are not listed.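 The calls were made as follows, unless noted: active = RAM network inhibition above 8.4% in each of two replicates, 3 SD over the compound average; inconclusive = above 8.4% inhibition in only one replicate; inactive = 8.4% inhibition or less in each replicate.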

What was measured:
[1] = OD615 S. cerevisiae growth inhibition, permissive medium, pilot counter-assay, permissive growth control for S. cerevisiae lifespan shortening project (AID 705;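 active = growth inhibition above 25% in both replicates, a cutoff set 3 SD above the mean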); settings: OD615, 24 h, at 10 µM, hits give high values
Summary of the method: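 System: Engineered DeaD yeast | Buffer or medium: SC raffinose/galactose permissive medium | Doses: 10 µM single dose, 0.25% DMSO | Times: 24 h exposure, 30 °C | Measured by: OD615 turbidity read | Read-out: Yeast growth inhibition indicated by reduced 24 h OD615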

[2] = Restrictive medium S. cerevisiae growth inhibition, OD615, pilot screen of yeast lifespan reduction project, restrictive growth control (AID 706;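 active = growth inhibition above a set limit, 3 SD over mean compound inhibition, in both replicates, cut at about 43% in these data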;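 also: modified DeaD lifespan yeast strain shifted to restrictive glucose medium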); settings: OD615, 48 h, at 10 µM, hits give high values
Summary of the method: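 Assay system: engineered S. cerevisiae DeaD strain; Buffer or medium: CSMM-D glucose medium; Dosing: 10 µM compound, 0.25% DMSO; Times: cell pre-growth 4 h, compound exposure 48 h, 30 °C; Detection: absorbance (optical density) measured at 615 nm.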

[3] = viability gain of MRP-1-high H69AR cells under doxorubicin, pilot screen, MRP-1 activator project, CellTiter-Glo, duplicate (AID 807;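 active = viability increase at or above a cutoff of the median across tested compounds plus 3 SD, cut at about 8.5% in these data, passing the limit was not always enough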;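 also: compound pretreatment 18-22 h then 72 h combined with doxorubicin; 0% = doxorubicin alone and 100% = vehicle without doxorubicin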); settings: H69AR viability with doxorubicin, CellTiter-Glo luminescence; at 10 µM; hits give high values
[4] = growth suppression of beta-catenin knockout HCT116, pilot screen, human colon tumor cells (AID 823;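 active = cell viability at or below a set limit in both duplicate runs, the limit being the all-compound median minus 4 SD, cut at about 23% in these data, passing the limit was not always enough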;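 also: 0% = wells killed by 20 µM Hyamine and 100% = untreated DMSO cell wells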); settings: CellTiter-Glo, 60 h, at 10 µM, hits give low values
[5] = growth suppression of PTEN-deleted HCT116, pilot screen, cell-based, HCT116 clonal line, CellTiter-Glo (AID 824;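 active = viability at or below 27.92% in each of two runs, the all-compound median minus 4 SD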;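 also: 0% = 20 µM Hyamine control and 100% = vehicle cell control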); settings: 60 h, at 10 µM, hits give low values
[6] = inhibitors of the yeast RAM network, pilot screen, dse1pr::URA3 reporter, 5-FOA selection (AID 869;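 active = inhibition over a set limit, the all-compound mean plus 3 SD, in both replicate runs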;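 also: 0% = DMSO wells with no growth and 100% = 10 µM 1-NA-PP1 with full growth; RAM network block rescues cells from 5-FOA so hits raise OD615 growth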); settings: S. cerevisiae dse1pr::URA3 5-FOA growth, OD615, 2 d; at 10 µM; hits give high values; strain carries analog-sensitive mutant Cbk1 kinase
[7] = RAM signaling pathway blockade in yeast – S. cerevisiae, Pdr1DBD-CYC8 efflux-inhibited sensitized strain, primary screen (AID 1298);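 also: 0% = DMSO untreated cells without growth and 100% = 10 µM 1-NA-PP1 full growth; higher means more yeast growth rescued from 5-FOA killing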; settings: S. cerevisiae cbk1-as DSE1-URA3 strain, 5-FOA growth OD615, 2 d; at 50 µM; hits give high values

Oc1ccccc1-c1nnc(COc2ccccc2)o1
inactive: growth inhibition [1] -1.18% | growth inhibition [2] 14.6% | viability increase [3] -1.43% | viability [4] 72.2% | viability [5] 75.5% | inhibition [6] 1.24% | RAM network inhibition [7] 5.2%

CC(=O)c1cccc(NC(=O)N2CCCC2C(=O)NCc2ccccc2)c1 (stereo not given)
inactive: growth inhibition [1] -6.55% | growth inhibition [2] -11.5% | viability increase [3] -1.13% | viability [4] 104% | viability [5] 100% | inhibition [6] 0.87% | RAM network inhibition [7] 1.46%

CCN(CC(=O)NCc1ccc(F)cc1)C(=O)C1CCN(C(=O)Nc2ccccc2)CC1
inactive: growth inhibition [1] -2.92% | growth inhibition [2] -6.36% | viability increase [3] -0.13% | viability [4] 96.2% | viability [5] 98.6% | inhibition [6] 1.25% | RAM network inhibition [7] 0.37%

CCN(CC)S(=O)(=O)c1cc(C(=O)Nc2ccc(Cl)cn2)ccc1C
inactive: growth inhibition [1] -5.56% | growth inhibition [2] -11.5% | viability increase [3] 2.78% | viability [4] 52.9% | viability [5] 74.2% | inhibition [6] 1.1% | RAM network inhibition [7] -0.26%

Cc1occc1-c1nc(-c2ccccn2)no1
inactive: growth inhibition [1] -14.3% | growth inhibition [2] 3.22% | viability increase [3] -4.5% | viability [4] 71.2% | viability [5] 67.7% | inhibition [6] 0.16% | RAM network inhibition [7] 1.6%

Cn1c(C(=O)NCCc2c[nH]c3ccccc23)cc2sccc21
inactive: growth inhibition [1] -2.17% | growth inhibition [2] 12.7% | viability increase [3] -4.58% | viability [4] 95% | viability [5] 88% | inhibition [6] 1.56% | RAM network inhibition [7] 2%

CC1Cn2c(COc3ccccc3)nnc2S1 (stereo not given)
inactive: growth inhibition [1] -8.31% | growth inhibition [2] 6.73% | viability increase [3] -0.25% | viability [4] 102% | viability [5] 94.1% | inhibition [6] 0.645% | RAM network inhibition [7] 4%

CC1CCCC(C)N1c1nnc(NC(=O)Cn2c(=O)oc3ccccc32)s1 (stereo not given)
inactive: growth inhibition [1] -4.67% | growth inhibition [2] 9.9% | viability increase [3] 0.39% | viability [4] 95.1% | viability [5] 99.2% | inhibition [6] 1.85% | RAM network inhibition [7] 3.6%

O=C(Nc1ccc2c(c1)OCO2)C1CCCN1C(=O)OCc1ccccc1 (stereo not given)
inactive: growth inhibition [1] -17.8% | growth inhibition [2] -4.2% | viability increase [3] -1.45% | viability [4] 94.4% | viability [5] 93.6% | inhibition [6] 1.32% | RAM network inhibition [7] 4.12%

CCOC(=O)Cc1csc(NC(=O)c2c(-c3ccccc3)noc2C)n1
inactive: growth inhibition [1] -10.4% | growth inhibition [2] -8.59% | viability increase [3] 4.11% | viability [4] 99.4% | viability [5] 101% | inhibition [6] -0.185% | RAM network inhibition [7] 1.54%

Cn1c(=O)c2c(SCC(=O)N3CCC(Cc4ccccc4)CC3)nc(C3CC3)nc2n(C)c1=O
inactive: growth inhibition [1] -0.44% | growth inhibition [2] -9.93% | viability increase [3] -1.06% | viability [4] 92.9% | viability [5] 88.1% | inhibition [6] 1.28% | RAM network inhibition [7] 0.47%

CCC(Sc1nncn1C)C(=O)Nc1nnc(-c2ccccc2Cl)s1 (stereo not given)
inactive: growth inhibition [1] -3.46% | growth inhibition [2] 31.5% | viability increase [3] -0.85% | viability [4] 103% | viability [5] 92.5% | inhibition [6] 1.72% | RAM network inhibition [7] 2.58%

C=CCOc1cccc(C2C(C(=O)c3ccco3)=C(O)C(=O)N2CCN2CCOCC2)c1 (stereo not given)
inactive: growth inhibition [1] -9.71% | growth inhibition [2] -10.5% | viability increase [3] -2.85% | viability [4] 94.1% | viability [5] 93.2% | inhibition [6] 0.795% | RAM network inhibition [7] -0.11%

CCC(=O)Nc1nc2ccc3nc(C)sc3c2s1
inactive: growth inhibition [1] -5.17% | growth inhibition [2] 32.5% | viability increase [3] -4.98% | viability [4] 75.3% | viability [5] 81.1% | inhibition [6] 0.415% | RAM network inhibition [7] 2.94%

O=C(Nc1ccccc1)c1ccccc1O
inactive: growth inhibition [1] 1.28% | growth inhibition [2] 13.7% | viability increase [3] -1.14% | viability [4] 92.2% | viability [5] 83.2% | inhibition [6] -0.42% | RAM network inhibition [7] -1.46%

C=CCOC(=O)C1=C(C)NC(=O)NC1/C=C/c1ccccc1 (stereo not given)
inactive: growth inhibition [1] -5.98% | growth inhibition [2] -13.1% | viability increase [3] -0.12% | viability [4] 92.5% | viability [5] 95% | inhibition [6] 2.77% | RAM network inhibition [7] 8.11%

CCOc1ccc(N(CC(=O)NCc2ccccc2)S(=O)(=O)c2c(C)noc2C)cc1
inactive: growth inhibition [1] -21.6% | growth inhibition [2] -21.6% | viability increase [3] -0.68% | viability [4] 101% | viability [5] 95.1% | inhibition [6] 4.04% | RAM network inhibition [7] 3.95%

COc1cc(NC(=O)CCCC(=O)OCC(F)(F)C(F)F)nc(OC)n1
inactive: growth inhibition [1] -5.42% | growth inhibition [2] -21.7% | viability increase [3] -0.22% | viability [4] 102% | viability [5] 98.9% | inhibition [6] 1.37% | RAM network inhibition [7] 0.92%

COc1ccc(C)cc1S(=O)(=O)NC1CCCCC1
inactive: growth inhibition [1] -9.02% | growth inhibition [2] -4.09% | viability increase [3] -0.23% | viability [4] 101% | viability [5] 101% | inhibition [6] 0.525% | RAM network inhibition [7] 6.79%

CCn1c(CNC(=O)COC)nc2ccccc21
inactive: growth inhibition [1] -5.41% | growth inhibition [2] 0.165% | viability increase [3] 0.97% | viability [4] 105% | viability [5] 97.2% | inhibition [6] 0.7% | RAM network inhibition [7] 5.67%

O=C(COc1ccccc1)Nc1ccc(S(=O)(=O)N2CCCC2)cc1
inactive: growth inhibition [1] -12.9% | growth inhibition [2] -12.5% | viability increase [3] -1.84% | viability [4] 99.5% | viability [5] 88.7% | inhibition [6] 2.33% | RAM network inhibition [7] 2.76%

O=c1c(N2CCOCC2)nsnc1N1CCOCC1
inactive: growth inhibition [1] 8.28% | growth inhibition [2] -6.26% | viability increase [3] -1.68% | viability [4] 106% | viability [5] 95.8% | inhibition [6] 0.59% | RAM network inhibition [7] -2%

C=CCc1c(C)nc(SCc2nc3ccccc3c(=O)[nH]2)[nH]c1=O
inactive: growth inhibition [1] 3.73% | growth inhibition [2] 15.9% | viability increase [3] 0.9% | viability [4] 94.2% | viability [5] 96.7% | inhibition [6] 0.91% | RAM network inhibition [7] 1.65%

CN1CCN(c2ccccc2NC(=O)Cc2cn(C)c3ccccc23)CC1
inactive: growth inhibition [1] 3.05% | growth inhibition [2] -4.69% | viability increase [3] -2.96% | viability [4] 92.8% | viability [5] 93.7% | inhibition [6] -0.845% | RAM network inhibition [7] 2.59%

Cn1c(=O)c2c(nc(CN3CCN(Cc4ccccc4)CC3)n2Cc2ccccc2)n(C)c1=O
inactive: growth inhibition [1] -6.72% | growth inhibition [2] -11.8% | viability increase [3] -0.85% | viability [4] 85.6% | viability [5] 88% | inhibition [6] 2.02% | RAM network inhibition [7] -0.01%

COc1ccc(N=C2SC(C(=O)O)CC(=O)N2C)cc1 (stereo not given)
inactive: growth inhibition [1] -5.94% | growth inhibition [2] 7.82% | viability increase [3] -0.87% | viability [4] 98.1% | viability [5] 101% | inhibition [6] 0.35% | RAM network inhibition [7] 3.61%

COc1ccc(C)c2sc(=NC(=O)c3ccc(C#N)cc3)n(C)c12
inactive: growth inhibition [1] -5.79% | growth inhibition [2] -17.2% | viability increase [3] -3.95% | viability [4] 85.3% | viability [5] 81.6% | inhibition [6] 0.96% | RAM network inhibition [7] 1.83%

CCN(c1ccccc1)c1cc(C)nc2ncnn12
inactive: growth inhibition [1] -18% | growth inhibition [2] -1.56% | viability increase [3] -3.24% | viability [4] 96.7% | viability [5] 94.9% | inhibition [6] 1.6% | RAM network inhibition [7] 4.57%

CC(=O)c1ccc(NC(=O)C2CCCN2S(=O)(=O)c2cccc3cccnc23)cc1 (stereo not given)
inactive: growth inhibition [1] -11.2% | growth inhibition [2] -8.78% | viability increase [3] -1.7% | viability [4] 98.1% | viability [5] 95.8% | inhibition [6] 0.505% | RAM network inhibition [7] 5.11%

O=C1CCCCC(=O)N(c2ccccc2)c2ccccc21
inactive: growth inhibition [1] -9.64% | growth inhibition [2] -15% | viability increase [3] -3.3% | viability [4] 95.9% | viability [5] 95.6% | inhibition [6] 1.74% | RAM network inhibition [7] 5.34%

Oc1cc(Cc2ccccc2)cnc1CN1CCOCC1
inactive: growth inhibition [1] 1.49% | growth inhibition [2] 2.83% | viability increase [3] -0.73% | viability [4] 96.8% | viability [5] 87.3% | inhibition [6] 0.81% | RAM network inhibition [7] 1.51%

O=C(Cn1ncc2c1-c1ccccc1OC2)N(Cc1ccco1)C1CCCCC1
inactive: growth inhibition [1] 0.715% | growth inhibition [2] -5.62% | viability increase [3] -2.69% | viability [4] 78.5% | viability [5] 74.9% | inhibition [6] 2.08% | RAM network inhibition [7] 3.96%

Cc1csc(=N)n1-c1ccc(Cl)cc1
inactive: growth inhibition [1] -6.4% | growth inhibition [2] -7.49% | viability increase [3] 0.86% | viability [4] 82.5% | viability [5] 80.7% | inhibition [6] 1.35% | RAM network inhibition [7] 9.58%

Cc1oc(-c2ccccc2F)nc1CS(=O)CC(=O)NCc1ccc2c(c1)OCO2 (stereo not given)
inactive: growth inhibition [1] -13.9% | growth inhibition [2] 2.87% | viability increase [3] -1.41% | viability [4] 94.2% | viability [5] 89.3% | inhibition [6] 2% | RAM network inhibition [7] 7.13%

Cc1ccc(-c2nc(CS(=O)(=O)CC(=O)NC3CCCCC3C)c(C)o2)cc1 (stereo not given)
inactive: growth inhibition [1] -15.3% | growth inhibition [2] -32.8% | viability increase [3] -0.44% | viability [4] 93% | viability [5] 87.4% | inhibition [6] 1.73% | RAM network inhibition [7] 7.21%
